The subject of experiment [1] is Mus musculus. Kind of experiment: Efficacy against a lethal virus challenge with an interferon sensitive virus, columbia SK was evaluated 14 days postinfection (oral dosing) as number of mice survived out of 15 tested; NT = Not tested. It counts as functional.
The test system of experiment [2] is Mus musculus. Kind of experiment: Efficacy against a lethal virus challenge with an interferon sensitive virus, columbia SK was evaluated 14 days postinfection (oral dosing) as number of mice survived out of 15 tested. It counts as functional.
The subject of experiment [3] is Mus musculus. Put plainly: Percent reduction in spleen weight in mice as compared to infected untreated controls at 100 mg/kg. It counts as functional. The method in brief:
(§1)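 In BALB/c mice infected ip with Rauscher leukemia virus (same-sex, ≥18 g), compound was given orally in 0.2% Noble agar/saline on days 6, 7 and 8 at 25–200 mg/kg. Animals were weighed on day 14. Spleen weight is expressed as percent reduction versus infected placebo-treated controls, and ≥50% reduction counts as active.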

The test system of experiment [4] is Ovis aries. Kind of experiment: Antibody stimulation by serum hemagglutininin titer over the titer for the infected placebo-treated control in sheep red blood cells at 25 mg/Kg of dose; value is 32/16. It counts as functional.
Experiment [5] concerns Mus musculus. Kind of experiment: Percent reduction in spleen weight in mice as compared to infected untreated controls at 200 mg/kg. It counts as functional. The method in brief: as §1
The test system of experiment [6] is Ovis aries. Kind of experiment: Antibody stimulation by serum hemagglutininin titer over the titer for the infected placebo-treated control in sheep red blood cells at 50 mg/Kg of dose; value is 64/16. It counts as functional.
Experiment [7] deals with Ovis aries. Put plainly: Antibody stimulation by serum hemagglutininin titer over the titer for the infected placebo-treated control in sheep red blood cells at 100 mg/Kg of dose; value is 512/32. It counts as functional.
Experiment [8] has as its system Ovis aries. Kind of experiment: Antibody stimulation by serum hemagglutininin titer over the titer for the infected placebo-treated control in sheep red blood cells at 50 mg/Kg of dose; value is 256/32. It counts as functional.
For experiment [9], the species on record is Ovis aries. Kind of experiment: Antibody stimulation by serum hemagglutininin titer over the titer for the infected placebo-treated control in sheep red blood cells; NA=Not active. It counts as functional, organism-based.
Experiment [10] relates to Mus musculus. Kind of experiment: Percent reduction in spleen weight in mice as compared to infected untreated controls at 50 mg/kg. It counts as functional. The method in brief:
as §1

For experiment [11], the system named is Ovis aries. Kind of experiment: Antibody stimulation by serum hemagglutininin titer over the titer for the infected placebo-treated control in sheep red blood cells at 100 mg/Kg of dose; value is 32/16. It counts as functional.
For experiment [12], the system named is Ovis aries. Kind of experiment: Antibody stimulation by serum hemagglutininin titer over the titer for the infected placebo-treated control in sheep red blood cells at 200 mg/Kg of dose; value is 64/16. It counts as functional.
The test system of experiment [13] is Mus musculus. Kind of experiment: Percent reduction in spleen weight in mice as compared to infected untreated controls at 25 mg/kg. It counts as functional. The method in brief:
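BALB/c mice of the same sex, weighing at least 18 g and within a 3 g range, were inoculated ip with Rauscher leukemia virus as a 20% (w/v) spleen extract, five per group. Compound in 0.2% Noble agar/saline was given orally on days 6, 7 and 8, with SRBC ip on day 7. Mice were weighed on day 14, and percent spleen-weight reduction was taken versus infected placebo-treated controls.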

Experiment [14] is filed under the species Ovis aries. Kind of experiment: Antibody stimulation by serum hemagglutininin titer over the titer for the infected placebo-treated control in sheep red blood cells; value is 128/16. It counts as functional.
The test system of experiment [15] is Ovis aries. Kind of experiment: Antibody stimulation by serum hemagglutininin titer over the titer for the infected placebo-treated control in sheep red blood cells at 200 mg/Kg of dose; value is 32/16. It counts as functional.
Experiment [16] concerns Ovis aries. Kind of experiment: Antibody stimulation by serum hemagglutininin titer over the titer for the infected placebo-treated control in sheep red blood cells at 50 mg/Kg of dose; value is 128/16. It counts as functional.
Experiment [17] relates to Ovis aries. Kind of experiment: Antibody stimulation by serum hemagglutininin titer over the titer for the infected placebo-treated control in sheep red blood cells at 50 mg/Kg of dose; value is 1024/32. It counts as functional.
The test system of experiment [18] is Ovis aries. Kind of experiment: Antibody stimulation by serum hemagglutininin titer over the titer for the infected placebo-treated control in sheep red blood cells at 25 mg/Kg of dose; value is 256/64. It counts as functional.
Experiment [19] has as its system Ovis aries. Kind of experiment: Antibody stimulation by serum hemagglutininin titer over the titer for the infected placebo-treated control in sheep red blood cells at 100 mg/Kg of dose; value is 128/16. It counts as functional.
The test system of experiment [20] is Ovis aries. Kind of experiment: Antibody stimulation by serum hemagglutininin titer over the titer for the infected placebo-treated control in sheep red blood cells at 25 mg/Kg of dose; value is 128/16. It counts as functional.
The subject of experiment [21] is Ovis aries. Kind of experiment: Antibody stimulation by serum hemagglutininin titer over the titer for the infected placebo-treated control in sheep red blood cells at 100 mg/Kg of dose; value is 64/16. It counts as functional.
The test system of experiment [22] is Ovis aries. Put plainly: Antibody stimulation by serum hemagglutininin titer over the titer for the infected placebo-treated control in sheep red blood cells at 200 mg/Kg of dose; value is 128/16. It counts as functional.
Experiment [23] relates to Ovis aries. Kind of experiment: Antibody stimulation by serum hemagglutininin titer over the titer for the infected placebo-treated control in sheep red blood cells at 50 mg/Kg of dose; value is 32/16. It counts as functional.
The subject of experiment [24] is Mus musculus. Kind of experiment: Efficacy against a lethal virus challenge with an interferon sensitive virus, columbia SK was evaluated 14 days postinfection (oral dosing) as number of mice survived out of 20 tested. It counts as functional.
The subject of experiment [25] is Ovis aries. Kind of experiment: Antibody stimulation by serum hemagglutininin titer over the titer for the infected placebo-treated control in sheep red blood cells at 25 mg/Kg of dose; value is 16/16. It counts as functional.
For experiment [26], the species on record is Ovis aries. Put plainly: Antibody stimulation by serum hemagglutininin titer over the titer for the infected placebo-treated control in sheep red blood cells; NA = Not active. It counts as functional, organism-based.
The species entered for experiment [27] is Mus musculus. Kind of experiment: Percent reduction in spleen weight in mice as compared to infected untreated controls; NA = Not Active. It counts as functional, organism-based. The gist of the method:
as §1

In experiment [28] the test system is Ovis aries. Put plainly: Antibody stimulation by serum hemagglutininin titer over the titer for the infected placebo-treated control in sheep red blood cells at 50 mg/Kg of dose; NA = Not Active. It counts as functional, organism-based.

Activity calls are given as the source filed them. The calls are words filed in the database; no cut-off is given here.

Take `CC(CCOc1ccc2cc3ccc(OCCC(C)N(C)C)cc3nc2c1)N(C)C` (stereo unspecified): the Survivors in [1] is listed as 5.

In experiment [2], `CNCCCOc1ccc2cc3ccc(OCCCNC)cc3nc2c1.Cl.O` yielded a Survivors of 8. Also, in experiment [3], the Reduction turned out to be 18%. Also, in experiment [4], the Antibody stimulation amounted to 32.

For the compound `CCN(CC)CCOc1ccc2cc3cc([N+](=O)[O-])c(OCCN(CC)CC)c(Cl)c3nc2c1Cl`, the Survivors in [2] turned out to be 1. The Reduction in experiment [5] is listed as 61%. Besides, the Antibody stimulation in experiment [6] is 64.

Take `CC(C)NCCOc1ccc2cc3ccc(OCCNC(C)C)cc3nc2c1.Cl`: the Survivors in [2] came out at 15. In addition, the Reduction in experiment [5] came to 96%. For the same compound, in [7], the Antibody stimulation is 512.

The compound `CCN(CC)CCOc1ccc2cc3ccc(OCCN(CC)CC)cc3nc2c1.Cl.O` gave a Survivors in experiment [2] of 15. The compound further came in with a Reduction in [3] of 70%. This compound also displayed an Antibody stimulation in experiment [8] of 256.

Turning to `CCC(CO)NCCCOc1ccc2cc3ccc(OCCCNC(CC)CO)cc3nc2c1.Cl.O` (stereo unspecified), the Reduction in experiment [3] was determined as 74%. Moreover, the Antibody stimulation entry in experiment [9] was “inactive”.

In experiment [2], `Cl.OCCNCCOc1ccc2cc3ccc(OCCNCCO)cc3nc2c1` registered a Survivors of 3. In addition, in experiment [10], the Reduction was found to be 35%. Besides, in [11], the Antibody stimulation stood at 32.

For `CCCNCCOc1ccc2cc3ccc(OCCNCCC)cc3nc2c1.Cl.O`, the Survivors in experiment [2] is recorded as 10. In [3], this compound displayed a Reduction of 101%. This compound displayed an Antibody stimulation in experiment [12] of 64.

`CCN(CC)CCOc1ccc2cc3cc(N)c(OCCN(CC)CC)c(Cl)c3nc2c1Cl.Cl.O`: the Reduction in [13] is given as 55%. The same compound showed an Antibody stimulation in experiment [14] of 128.

The compound `CCNCCCOc1ccc2cc3ccc(OCCCNCC)cc3nc2c1.Cl.O` returned a Survivors in [2] of 7. The compound further gave a Reduction in [5] of 78%. In addition, in [15], the Antibody stimulation stood at 32.

Compound `CNCCOc1ccc2cc3ccc(OCCNC)cc3nc2c1.Cl` displayed a Survivors in experiment [2] of 1. The compound also yielded a Reduction in experiment [3] of 86%. Besides, the Antibody stimulation in experiment [16] is given as 128.

As for `CCNCCOc1ccc2cc3ccc(OCCNCC)cc3nc2c1.Cl.O`, in [2], the Survivors was determined as 7. In addition, the Reduction in experiment [3] stood at 89%. In experiment [4], this compound registered an Antibody stimulation of 32.

Consider `Cl.O.c1cc2cc3ccc(OCCCN4CCCCC4)cc3nc2cc1OCCCN1CCCCC1`, for which the Survivors in experiment [2] is 9. The compound further showed a Reduction in [10] of 74%. This compound also gave an Antibody stimulation in [17] of 1024.

As for `O=P1(N(CCCl)CCCl)NCCCO1` (stereo unspecified) [CYCLOPHOSPHAMIDE ANHYDROUS], in experiment [13], the Reduction was 102%.

For the compound `CCCNCCCOc1ccc2cc3ccc(OCCCNCCC)cc3nc2c1.Cl.O`, the Survivors in experiment [2] came out at 13. Also, in experiment [5], the Reduction was found to be 96%.

For `CCN(CC)CCOc1cc2nc3cc(OCCN(CC)CC)c(C)cc3cc2cc1C.Cl.O`, the Survivors in [2] stood at 4. Moreover, the Reduction in [3] is reported as 21%. Besides, the Antibody stimulation in experiment [18] is reported as 256.

In the case of `Cl.c1cc2cc3ccc(OCCN4CCCCC4)cc3nc2cc1OCCN1CCCCC1`, the Survivors in [2] stood at 5. Besides, in experiment [3], the Reduction stood at 62%. Besides, the Antibody stimulation in [19] is 128.

`CCN(CC)CCCOc1ccc2cc3ccc(OCCCN(CC)CC)cc3nc2c1.Cl.O`: the Survivors in experiment [2] is reported as 13. Besides, in experiment [3], the Reduction is given as 72%. In [20], this compound gave an Antibody stimulation of 128.

`CCN(CC)CCOc1ccc2cc3ccc(OCCN(CC)CC)c(Br)c3nc2c1Br`: the Survivors in [2] stood at 6. The compound further had a Reduction in [5] of 92%. Further, the Antibody stimulation in [21] is listed as 64.

Compound `CCN(CC)CCOc1cc([N+](=O)[O-])c2cc3cc([N+](=O)[O-])c(OCCN(CC)CC)c(Cl)c3nc2c1Cl` showed a Survivors in [2] of 3. The Reduction in experiment [10] came out at 46%. In experiment [11], this compound returned an Antibody stimulation of 32.

For the compound `CCCCNCCOc1ccc2cc3ccc(OCCNCCCC)cc3nc2c1.Cl.O`, the Survivors in experiment [2] is 7. This compound came in with a Reduction in [3] of 92%. For the same compound, the Antibody stimulation in experiment [22] worked out at 128.

Turning to `Cl.NCCOc1ccc2cc3ccc(OCCN)cc3nc2c1.O`, the Survivors in experiment [2] came out at 1. Besides, the Reduction in experiment [3] stood at 40%. The Antibody stimulation in [4] turned out to be 32.

The compound `CN1CCN(CCOc2ccc3cc4ccc(OCCN5CCN(C)CC5)cc4nc3c2)CC1` had a Survivors in [2] of 1. In addition, in experiment [10], the Reduction was determined as 75%. Also, the Antibody stimulation in experiment [23] is listed as 32.

In experiment [24], `CCN(CC)CCOc1ccc2c(c1)C(=O)c1cc(OCCN(CC)CC)ccc1-2` [TILORONE] gave a Survivors of 5.

`CN(C)CCCOc1ccc2cc3ccc(OCCCN(C)C)cc3nc2c1.Cl.O` displayed a Survivors in experiment [2] of 9. The compound further came in with a Reduction in experiment [5] of 54%. The same compound showed an Antibody stimulation in [25] of 16.

Turning to `c1cc2cc3ccc(OCCN4CCCC4)cc3nc2cc1OCCN1CCCC1`, in experiment [2], the Survivors is recorded as 5. The Reduction in experiment [10] amounted to 82%. This compound also returned an Antibody stimulation in experiment [21] of 64.

On to `CCN(CC)CCOc1ccc2cc3ccc(OCCN(CC)CC)c(Cl)c3nc2c1Cl`, for which the Survivors in experiment [2] is listed as 7. In experiment [10], the Reduction was 86%. The Antibody stimulation in [19] is reported as 128.

As for `CCN(CC)CCOc1ccc2cc3ccc(OCCN(CC)CC)c([N+](=O)[O-])c3nc2c1[N+](=O)[O-]`, the Survivors in experiment [2] amounted to 1. For the same compound, the Reduction in experiment [3] was determined as 108%. This compound gave an Antibody stimulation in experiment [21] of 64.

In experiment [2], `CN(C)CCCCOc1ccc2cc3ccc(OCCCCN(C)C)cc3nc2c1.Cl.O` gave a Survivors of 2. This compound gave a Reduction in [10] of 52%. Further, the Antibody stimulation result in experiment [26] was “inactive”.

For the compound `CCN(CC)CCOc1ccc2cc3cc([N+](=O)[O-])c(OCCN(CC)CC)c(Br)c3nc2c1Br`, the Survivors in experiment [2] is listed as 5. The Reduction entry in [27] was “inactive”. In [28], the Antibody stimulation result was “inactive”.

The record behind these values is ChEMBL document CHEMBL1122410, “Synthesis of 3,6-bis(aminoalkoxy)acridines and their effect on the immune System” (1983).
